This is an account of results in ChEMBL document CHEMBL2040808, “Design, synthesis, and in vitro activity of novel 2'-O-substituted 15-membered azalides” (J Med Chem, 2012).

Molecules are shown by their SMILES. Where only a bound is given, the exact number is not on record here.

One data set relates to Streptococcus pneumoniae. Nature of the data set: Antibacterial activity against Streptococcus pneumoniae isolate SP030 by broth microdilution method. It is filed as functional. The method, boiled down:
(§1)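 Standard broth microdilution MIC against macrolide-sensitive strains. For streptococci, 5% horse serum replaced lysed horse blood in the broth, and inocula were grown on Columbia agar with 5% sheep blood. S. aureus was grown on Mueller–Hinton agar.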
In general terms: Broth dilution looks for growth in wells or tubes with falling amounts of substance.

The subject of data set [1] is Plasmodium falciparum. Nature of the data set: Ratio of IC50 for azithromycin to compound IC50 for chloroquine-sensitive Plasmodium falciparum 3D7A infected in type A rhesus-positive human erythrocytes assessed as [3H]hypoxanthine incorporation after 48 hrs by scintillation counting. It is filed as functional.
In another data set the test system is Streptococcus pyogenes. Kind of data set: Antibacterial activity against Streptococcus pyogenes isolate 3565 by broth microdilution method. It is filed as functional. The method in brief:
as §1

In data set [2] the test system is Plasmodium falciparum. Nature of the data set: Ratio of IC50 for azithromycin to compound IC50 for chloroquine-resistant Plasmodium falciparum W2 infected in type A rhesus-positive human erythrocytes assessed as [3H]hypoxanthine incorporation after 48 hrs by scintillation counting. It is filed as functional.
Data set [3] in a line: Aqueous solubility of the compound at pH 4. It is filed as physicochemical.
Data set [4] is described as follows: Selectivity ratio of IC50 for human HepG2 cells to IC50 for chloroquine-sensitive Plasmodium falciparum 3D7A. It is filed as ADME, cell-based. Conditions: HepG2 cells versus Plasmodium falciparum 3D7A, read-out: Ratio IC50. The method in brief: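 Selectivity is the HepG2 IC50 divided by the P. falciparum IC50. For HepG2, 50000 cells per well in RPMI 1640 with 10% FBS were exposed to 1:2 serial dilutions for 24 h at 37 °C, 5% CO2. MTS was added for 2 h and absorbance read at 490 nm. Parasite IC50 came from the 48 h [3H]hypoxanthine assay.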

The test system of data set [5] is Plasmodium falciparum. Nature of the data set: Antimalarial activity against chloroquine-resistant Plasmodium falciparum W2 infected in type A rhesus-positive human erythrocytes assessed as [3H]hypoxanthine incorporation after 48 hrs by scintillation counting. It is filed as functional, organism-based. The method in brief: (§2)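 Modified semiautomated microdilution: compounds dissolved in DMSO, diluted in RPMI 1640 with 10% v/v human plasma, serial 1:2 dilutions in triplicate. Infected erythrocytes at 3% hematocrit, 0.25−0.55% parasitemia. [3H]hypoxanthine at 12.5−16 μCi/mL final. Incubated 48 h, 37 °C, in 5% O2/3% CO2/92% N2. Harvested on fiberglass strips, scintillation counted. IC50 by nonlinear regression of concentration−response curves.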

The subject of data set [6] is Plasmodium falciparum. Kind of data set: Antimalarial activity against chloroquine-sensitive Plasmodium falciparum 3D7A infected in type A rhesus-positive human erythrocytes assessed as [3H]hypoxanthine incorporation after 48 hrs by scintillation counting. It is filed as functional, organism-based. The method in brief: as §2
For the next data set, the system named is HepG2. Kind of data set: Cytotoxicity against human HepG2 cells after 24 hrs by MTS assay. Particulars: HepG2, 24 h. It is filed as cell-based. The method in brief:
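Hep G2 cells were kept in RPMI 1640 with 10% FBS at 37 °C and 5% CO2. Wells held 50000 cells and received 1:2 serial dilutions of compound (DMSO stock diluted in medium) for 24 h. MTS reagent was then added for 2 h, absorbance was read at 490 nm, and IC50 was taken from response curves.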
(In general: Tetrazolium dyes change colour on reduction, which living cells bring about.)

Data set [7] is described as follows: Selectivity ratio of IC50 for human HepG2 cells to IC50 for chloroquine-sensitive Plasmodium falciparum 3D7A. Particulars: HepG2 cells versus Plasmodium falciparum 3D7A.
A further data set relates to Staphylococcus aureus. Kind of data set: Antibacterial activity against Staphylococcus aureus ATCC 13709 by broth microdilution method. It is filed as functional. The method, boiled down: as §1

One may read the MIC as the lowest concentration that inhibits growth of the organism. High values mean weaker potency, low ones greater potency. The term solubility denotes the dissolved amount per volume that the medium holds. Low values mean little dissolved substance, high ones much dissolved substance. In general, IC50 refers to the concentration that inhibits the measured activity by half. Turning to `CC[C@H]1OC(=O)[C@H](C)[C@@H](O[C@H]2C[C@@](C)(OC)[C@@H](O)[C@H](C)O2)[C@H](C)[C@@H](O[C@@H]2O[C@H](C)C[C@H](N(C)C)[C@H]2OCCCN(C)Cc2ccnc3ccccc23)[C@](C)(O)C[C@@H](C)CN(C)[C@H](C)[C@@H](O)[C@]1(C)O`, the MIC against Streptococcus pneumoniae, against Streptococcus pyogenes and against Staphylococcus aureus was over 64 µg/mL in each case. Besides, the “Ratio IC50” value in the data set on Plasmodium falciparum [1] and with Plasmodium falciparum [2] was 3 throughout. For the same compound, in [3], the solubility is over 10000 µg/mL. In addition, the selectivity ratio in data set [4] and in [7] was 132 throughout. Besides, the IC50 in the data set on Plasmodium falciparum [5] turned out to be 49 nM; in the data set with Plasmodium falciparum [6], 248 nM; with HepG2 it was 45000 nM.

On to `CC[C@H]1OC(=O)[C@H](C)[C@@H](O[C@H]2C[C@@](C)(OC)[C@@H](O)[C@H](C)O2)[C@H](C)[C@@H](O[C@@H]2O[C@H](C)C[C@H](N(C)C)[C@H]2OCCCN(C)Cc2cnc3ccccc3c2)[C@](C)(O)C[C@@H](C)CN(C)[C@H](C)[C@@H](O)[C@]1(C)O`, for which the MIC in the data set with Streptococcus pneumoniae, in the data set on Streptococcus pyogenes and in the data set with Staphylococcus aureus was over 64 µg/mL in each case. In addition, the “Ratio IC50” value in the data set with Plasmodium falciparum [1] and with Plasmodium falciparum [2] was 3 throughout. The same compound returned a solubility in data set [3] of over 10000 µg/mL. Moreover, the selectivity ratio in [4] and in data set [7] was 49 each time. The IC50 in the data set with Plasmodium falciparum [5] was 47 nM; in the data set with Plasmodium falciparum [6] it was 466 nM; with HepG2 it was 23000 nM.

For `CC[C@H]1OC(=O)[C@H](C)[C@@H](O)[C@H](C)[C@@H](O[C@@H]2O[C@H](C)C[C@H](N(C)C)[C@H]2OCCCNCc2ccnc3ccccc23)[C@](C)(O)C[C@@H](C)CN(C)[C@H](C)[C@@H](O)[C@]1(C)O`, the MIC with Streptococcus pneumoniae, with Streptococcus pyogenes and in the data set with Staphylococcus aureus was over 64 µg/mL each time. Also, the “Ratio IC50” value with Plasmodium falciparum [1] and in the data set with Plasmodium falciparum [2] was 3 in each case. Moreover, in data set [3], the solubility is over 10000 µg/mL. In addition, the selectivity ratio in [4] and in [7] was 132 throughout. In addition, the IC50 in the data set with Plasmodium falciparum [5] was 432 nM; in the data set with Plasmodium falciparum [6], 540 nM; with HepG2, over 100000 nM.
